Measurements reported in ChEMBL document CHEMBL3120098, “Structure-activity relationship (SAR) optimization of 6-(indol-2-yl)pyridine-3-sulfonamides: identification of potent, selective, and orally bioavailable small molecules targeting hepatitis C (HCV) NS4B” (J Med Chem, 2014).

Experiments:
[1] = AUC (0 to 6 hrs) in Sprague-Dawley rat at 10 mg/kg, po; format: ADME, organism-based; design: time < 6 hr, dose 10 mg/kg, route oral; conditions: plasma
[2] = Toxicity in human HuH7 cells assessed as effect on GAPDH mRNA level; format: cell-based, Huh-7
Summary of the method: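 Run in parallel with replicon assay in Con1 replicon Huh-7 cells (0.5% DMSO, 37 °C); endogenous GAPDH mRNA quantified by TaqMan RT-PCR; highest concentration tested 10000 nM.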

[3] = Ratio of EC50 for HCV1b Con1 to plasma concentration in Sprague-Dawley rat at 10 mg/kg, po after 6 hrs
[4] = system: Hepatitis C virus; assay: Antiviral activity against HCV1b Con1 infected in human HuH7 cells assessed as inhibition of viral RNA replication by RT-PCR analysis; format: functional, organism-based, Hepacivirus hominis; conditions: isolate Con1, Huh-7
[5] = system: Hepatitis C virus; assay: Antiviral activity against HCV2a JFH-1 infected in human HuH7 cells assessed as inhibition of viral replication; format: functional, organism-based, Hepacivirus hominis; conditions: JFH-1, Huh-7
[6] = molecular target: T1, Cytochrome P450 3A4 (Homo sapiens, UniProt P08684); assay: Induction of CYP3A4 activity in human hepatocytes at 10 uM relative to rifampicin; format: ADME, cell-based, Hepatocyte
Summary of the method: (§1)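 Cryopreserved cultured human hepatocytes incubated 3 days with compound at several concentrations; CYP3A4 enzyme activity and mRNA expression measured, expressed as percent induction relative to rifampicin.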

[7] = molecular target: T1, Cytochrome P450 3A4; assay: Inhibition of CYP3A4 in human liver microsomes; format: ADME
[8] = molecular target: T1, Cytochrome P450 3A4; assay: Induction of CYP3A4 activity in human hepatocytes at 3 uM relative to rifampicin; format: ADME, cell-based, Hepatocyte; summary of the method: as §1
[9] = molecular target: Cytochrome P450 2C9 (Homo sapiens, UniProt P11712); assay: Inhibition of CYP2C9 in human liver microsomes; format: ADME
[10] = system: Hepatocyte; assay: Induction of CYP3A4 mRNA expression in human hepatocytes at 3 uM relative to rifampicin; format: ADME, cell-based; summary of the method: as §1
[11] = system: Pregnane X receptor (Homo sapiens); assay: Activation of PXR (unknown origin) at 10 uM by reporter gene assay
[12] = system: Hepatocyte; assay: Induction of CYP3A4 mRNA expression in human hepatocytes at 10 uM relative to rifampicin; format: ADME, cell-based; summary of the method: as §1
[13] = molecular target: Cytochrome P450 2D6 (Homo sapiens, UniProt P10635); assay: Inhibition of CYP2D6 in human liver microsomes; format: ADME
[14] = Ratio of drug level in liver to plasma in Sprague-Dawley rat at 10 mg/kg, po after 6 hrs; format: ADME, organism-based; design: dose 10 mg/kg, route oral
Summary of the method: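 Male Sprague-Dawley rats, 10 mg/kg PO suspension in 0.4% hydroxypropyl methylcellulose; liver and plasma drug levels measured at 6 h, expressed as liver/plasma ratio.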

Cytochrome P450 2C9, sequence (P11712 whole entry): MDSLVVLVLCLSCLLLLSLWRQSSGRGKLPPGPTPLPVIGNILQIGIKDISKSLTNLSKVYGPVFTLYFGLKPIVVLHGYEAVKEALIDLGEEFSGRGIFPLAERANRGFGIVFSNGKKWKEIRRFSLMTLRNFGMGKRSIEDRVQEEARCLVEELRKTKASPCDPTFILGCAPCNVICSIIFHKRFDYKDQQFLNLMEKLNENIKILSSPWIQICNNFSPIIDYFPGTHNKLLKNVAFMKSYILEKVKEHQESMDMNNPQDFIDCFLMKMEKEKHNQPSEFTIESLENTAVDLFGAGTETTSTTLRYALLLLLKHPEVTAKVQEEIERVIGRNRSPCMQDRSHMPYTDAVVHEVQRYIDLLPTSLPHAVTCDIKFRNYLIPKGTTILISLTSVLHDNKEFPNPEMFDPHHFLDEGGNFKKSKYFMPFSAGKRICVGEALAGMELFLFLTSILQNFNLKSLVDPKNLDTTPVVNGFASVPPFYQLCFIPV
Cytochrome P450 2D6, sequence (P10635 whole entry): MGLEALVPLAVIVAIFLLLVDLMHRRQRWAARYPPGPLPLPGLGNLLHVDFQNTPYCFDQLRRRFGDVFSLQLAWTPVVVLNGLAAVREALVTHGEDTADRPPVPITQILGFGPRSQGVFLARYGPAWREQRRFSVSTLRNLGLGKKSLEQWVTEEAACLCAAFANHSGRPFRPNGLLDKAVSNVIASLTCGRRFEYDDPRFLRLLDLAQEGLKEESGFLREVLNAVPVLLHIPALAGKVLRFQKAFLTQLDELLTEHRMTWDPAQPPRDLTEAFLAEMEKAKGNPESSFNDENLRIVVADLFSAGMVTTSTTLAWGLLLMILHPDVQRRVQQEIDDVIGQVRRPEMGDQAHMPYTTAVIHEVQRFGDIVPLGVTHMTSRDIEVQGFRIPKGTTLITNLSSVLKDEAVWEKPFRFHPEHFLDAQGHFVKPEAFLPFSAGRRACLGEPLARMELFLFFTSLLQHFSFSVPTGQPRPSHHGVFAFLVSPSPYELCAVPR
T1 sequence (P08684 whole entry): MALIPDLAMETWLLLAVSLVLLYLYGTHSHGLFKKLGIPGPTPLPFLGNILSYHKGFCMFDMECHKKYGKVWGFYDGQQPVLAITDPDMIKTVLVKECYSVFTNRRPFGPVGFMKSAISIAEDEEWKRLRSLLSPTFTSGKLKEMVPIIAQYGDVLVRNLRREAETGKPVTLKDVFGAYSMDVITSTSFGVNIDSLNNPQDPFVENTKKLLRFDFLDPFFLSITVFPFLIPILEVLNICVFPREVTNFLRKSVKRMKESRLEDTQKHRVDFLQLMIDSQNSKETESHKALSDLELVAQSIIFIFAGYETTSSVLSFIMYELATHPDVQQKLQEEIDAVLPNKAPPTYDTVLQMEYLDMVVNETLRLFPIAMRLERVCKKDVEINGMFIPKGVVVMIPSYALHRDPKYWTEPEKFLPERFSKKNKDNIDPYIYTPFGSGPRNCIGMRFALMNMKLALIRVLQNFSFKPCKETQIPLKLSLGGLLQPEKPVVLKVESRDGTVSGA

SMILES | AUC(0-t) at 6 h [1] | EC50 [4] | IC50 [2] | Ratio [3] | other results
Cc1cc2c(cc1F)c(C#N)c(-c1ccc(S(=O)(=O)N[C@@H](C)C(F)(F)F)cn1)n2-c1ccncc1 | 2.6 µM·h | 11 nM | > 10 µM | 24 | –
Cc1cc2c(C#N)c(-c3ccc(S(=O)(=O)N[C@@H](C)C(F)(F)F)cn3)n(C3CCC3)c2cc1OC(F)F | – | 108 nM | 10 µM | – | –
Cc1cc2c(cc1F)c(C#N)c(-c1ccc(S(=O)(=O)N[C@@H](C)C(F)(F)F)cn1)n2-c1cccnc1 | 6.39 µM·h | 11 nM | > 10 µM | 65 | –
CCc1cc2c(cc1F)c(C#N)c(-c1ccc(S(=O)(=O)N[C@@H](C)C(F)(F)F)cn1)n2-c1ccc(F)cn1 | 1.79 µM·h | 13 nM | > 10 µM | 12 | –
COc1cc2c(cc1F)c(C#N)c(-c1ccc(S(=O)(=O)N[C@@H](C)C(F)(F)F)cn1)n2C1CCC1 | – | 74 nM | > 10 µM | – | –
CCc1cc2c(C#N)c(-c3ccc(S(=O)(=O)N[C@@H](C)C(F)(F)F)cn3)n(C3CCC3)c2cc1OC(F)F | – | 1400 nM | > 10 µM | – | –
CCc1cc2c(cc1F)c(C#N)c(-c1ccc(S(=O)(=O)N[C@@H](C)C(F)(F)F)cn1)n2-c1ncc(C)cn1 | 7.24 µM·h | 23 nM | > 10 µM | 44 | –
C[C@H](NS(=O)(=O)c1ccc(-c2c(C#N)c3cc(F)c(C4CC4)cc3n2-c2ccccn2)nc1)C(F)(F)F | – | 16 nM | > 10 µM | – | –
Cc1cc2c(cc1F)c(C#N)c(-c1ccc(S(=O)(=O)N[C@@H](C)C(F)(F)F)cn1)n2-c1ncccc1C | – | 400 nM | > 10 µM | – | –
CCc1cc2c(cc1F)c(C#N)c(-c1ccc(S(N)(=O)=O)cn1)n2-c1ncccn1 | – | > 10000 nM | – | – | –
Cc1cc(F)c2c(C#N)c(-c3ccc(S(=O)(=O)N[C@@H](C)C(F)(F)F)cn3)n(C3CCC3)c2c1 | – | 153 nM | > 10 µM | – | –
C[C@H](NS(=O)(=O)c1ccc(-c2c(C#N)c3cc(F)c(Cl)cc3n2C2CCC2)nc1)C(F)(F)F | – | 460 nM | > 10 µM | – | –
C[C@H](NS(=O)(=O)c1ccc(-c2c(C#N)c3cc(F)c(OC(F)F)cc3n2-c2ncccn2)nc1)C(F)(F)F | 3.81 µM·h | 16 nM | > 10 µM | – | –
CSc1cc2c(cc1F)c(C#N)c(-c1ccc(S(=O)(=O)N[C@@H](C)C(F)(F)F)cn1)n2C1CCC1 | – | 35 nM | > 10 µM | – | –
C[C@H](NS(=O)(=O)c1ccc(-c2c(C#N)c3c(F)cc(OC(F)F)cc3n2C2CCC2)nc1)C(F)(F)F | – | 18 nM | > 10 µM | – | –
C[C@H](NS(=O)(=O)c1ccc(-c2c(C#N)c3cc(F)c(C4CC4)cc3n2C2CCC2)nc1)C(F)(F)F | – | 28 nM | > 10 µM | – | –
C[C@H](NS(=O)(=O)c1ccc(-c2c(C#N)c3cc(O)c(OC(F)F)cc3n2C2CCC2)nc1)C(F)(F)F | – | 63 nM | > 10 µM | – | –
Cc1cc2c(cc1F)c(C#N)c(-c1ccc(S(=O)(=O)N[C@@H](C)C(F)(F)F)cn1)n2-c1ccccn1 | 4.52 µM·h | 18 nM | > 10 µM | 49 | –
Cc1cc2c(cc1F)c(C#N)c(-c1ccc(S(=O)(=O)N[C@@H](C)C(F)(F)F)cn1)n2-c1cccnn1 | 3.26 µM·h | 13 nM | > 10 µM | 22 | –
Cc1ccc(-n2c(-c3ccc(S(=O)(=O)N[C@@H](C)C(F)(F)F)cn3)c(C#N)c3cc(F)c(C)cc32)nc1 | – | 25 nM | > 10 µM | – | –
Cc1cnc(-n2c(-c3ccc(S(=O)(=O)N[C@@H](C)C(F)(F)F)cn3)c(C#N)c3cc(F)c(C)cc32)nc1 | – | 32 nM | > 10 µM | – | –
C[C@H](NS(=O)(=O)c1ccc(-c2c(C#N)c3cc(F)c(C4CC4)cc3n2-c2ccc(F)cn2)nc1)C(F)(F)F | 1.7 µM·h | 12 nM | > 10 µM | 20 | –
CC(O)c1cc2c(cc1F)c(C#N)c(-c1ccc(S(=O)(=O)N[C@@H](C)C(F)(F)F)cn1)n2-c1ncccn1 (some centres not stated) | – | 68 nM | – | – | –
CC(O)c1cc2c(cc1F)c(C#N)c(-c1ccc(S(N)(=O)=O)cn1)n2-c1ncccn1 (configuration not stated) | – | > 10000 nM | – | – | –
Cc1cc2c(cc1F)c(C#N)c(-c1ccc(S(=O)(=O)N[C@@H](C)C(F)(F)F)cn1)n2-c1cscn1 | 10.3 µM·h | 20 nM | > 10 µM | 35 | –
C[C@H](NS(=O)(=O)c1ccc(-c2c(C#N)c3cc(F)c(O)cc3n2C2CCC2)nc1)C(F)(F)F | – | 410 nM | > 10 µM | – | –

Now those with a lower EC50 [4], led by results:

AUC(0-t) at 6 h [1] | EC50 [4] | SMILES | IC50 [2] | Ratio [3] | other results
6.38 µM·h | 9 nM | CCc1cc2c(cc1F)c(C#N)c(-c1ccc(S(=O)(=O)N[C@@H](C)C(F)(F)F)cn1)n2-c1ccncc1 | > 10 µM | 47 | –
0.885 µM·h | 9 nM | Cc1cc2c(cc1F)c(C#N)c(-c1ccc(S(=O)(=O)N[C@@H](C)C(F)(F)F)cn1)n2-c1cnccn1 | > 10 µM | 9 | –
3.45 µM·h | 8 nM | Cc1cc2c(cc1F)c(C#N)c(-c1ccc(S(=O)(=O)N[C@@H](C)C(F)(F)F)cn1)n2-c1ccc(F)cn1 | > 10 µM | 42 | –
1.1 µM·h | 7 nM | Cc1cc2c(cc1F)c(C#N)c(-c1ccc(S(=O)(=O)N[C@@H](C)C(F)(F)F)cn1)n2C1CCC1 | > 10 µM | 24 | Kp at 6 h [14]: 29.1
20.1 µM·h | 7 nM | C[C@H](NS(=O)(=O)c1ccc(-c2c(C#N)c3ccc(OC(F)F)cc3n2-c2ncccn2)nc1)C(F)(F)F | > 10 µM | – | –
6.27 µM·h | 7 nM | Cc1cc2c(cc1F)c(C#N)c(-c1ccc(S(=O)(=O)N[C@@H](C)C(F)(F)F)cn1)n2-c1cncs1 | > 10 µM | 38 | –
8.91 µM·h | 6 nM | Cc1cc2c(cc1F)c(C#N)c(-c1ccc(S(=O)(=O)N[C@@H](C)C(F)(F)F)cn1)n2-c1ncccn1 | > 10 µM | 213 | EC50 [5]: 2200 nM; Activity [6]: 3%; IC50 [7]: > 10 µM; Activity [8]: 7%; IC50 [9]: > 10 µM; Activity [10]: 39.8%; Activity [11]: 36%; Activity [12]: 41.5%; IC50 [13]: > 10 µM
2.04 µM·h | 6 nM | C[C@H](NS(=O)(=O)c1ccc(-c2c(C#N)c3cc(F)c(C4CC4)cc3n2-c2ncccn2)nc1)C(F)(F)F | > 10 µM | 75 | –
3.85 µM·h | 5 nM | CCc1cc2c(cc1F)c(C#N)c(-c1ccc(S(=O)(=O)N[C@@H](C)C(F)(F)F)cn1)n2-c1ccccn1 | > 10 µM | 69 | IC50 [7]: > 10 µM; IC50 [9]: > 10 µM; Activity [11]: 54%; IC50 [13]: > 10 µM
0.3 µM·h | 4 nM | CCc1cc2c(cc1F)c(C#N)c(-c1ccc(S(=O)(=O)N[C@@H](C)C(F)(F)F)cn1)n2C1CCC1 | > 10 µM | 18 | Kp at 6 h [14]: 30.6
0.345 µM·h | 4 nM | CCc1cc2c(cc1F)c(C#N)c(-c1ccc(S(=O)(=O)N[C@@H](C)C(F)(F)F)cn1)n2-c1cnccn1 | > 10 µM | 14 | –
4.08 µM·h | 4 nM | Cc1cc2c(cc1F)c(C#N)c(-c1ccc(S(=O)(=O)N[C@@H](C)C(F)(F)F)cn1)n2-c1ncc(F)cn1 | > 10 µM | 187 | IC50 [7]: > 10 µM; IC50 [9]: > 10 µM; Activity [11]: 96%; IC50 [13]: > 10 µM
8.69 µM·h | 3 nM | CCc1cc2c(cc1F)c(C#N)c(-c1ccc(S(=O)(=O)N[C@@H](C)C(F)(F)F)cn1)n2-c1ncc(F)cn1 | > 10 µM | 136 | IC50 [7]: > 10 µM; IC50 [9]: > 10 µM; Activity [11]: 71%; IC50 [13]: > 10 µM
8.54 µM·h | 3 nM | Cc1cc2c(cc1F)c(C#N)c(-c1ccc(S(=O)(=O)N[C@@H](C)C(F)(F)F)cn1)n2-c1ncccc1F | > 10 µM | 194 | IC50 [7]: > 10 µM; IC50 [9]: > 10 µM; Activity [11]: 59%; IC50 [13]: > 10 µM
– | 3 nM | Cc1ccc2c(C#N)c(-c3ccc(S(=O)(=O)N[C@@H](C)C(F)(F)F)cn3)n(-c3ncccn3)c2c1 | > 10 µM | – | –
1.76 µM·h | 3 nM | Cc1cc2c(cc1F)c(C#N)c(-c1ccc(S(=O)(=O)N[C@@H](C)C(F)(F)F)cn1)n2-c1nccs1 | > 10 µM | 96 | –
0.48 µM·h | 2 nM | Cc1cc2c(cc1F)c(C#N)c(-c1ccc(S(=O)(=O)N[C@@H](C)C(F)(F)F)cn1)n2-c1cccs1 | > 10 µM | 29 | –
2.75 µM·h | 2 nM | CCc1cc2c(cc1F)c(C#N)c(-c1ccc(S(=O)(=O)N[C@@H](C)C(F)(F)F)cn1)n2-c1nccs1 | > 10 µM | 347 | –
